Tests used:
[1] = Ratio of the amount of platinum bound per nucleotide to ri (0.01)
Method in brief: (§1)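 Linear pBR322 DNA (20 μg/mL) in 10 mM NaClO₄ incubated at 37 °C with Pt compound at input Pt/nucleotide ratio ri of 0.01–0.20; 24 h for the rb/ri series, aliquots at various times for kinetics. Unbound drug removed by ethanol/0.3 M sodium acetate (pH 4.8) precipitation of DNA; Pt bound per nucleotide (rb) measured by TXRF; rb/ri given as percent; mean ± SD.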

[2] = Ratio of the amount of platinum bound per nucleotide to ri (0.20); method in brief: as §1
[3] = Ratio of the amount of platinum bound per nucleotide to ri (0.15); method in brief: as §1
[4] = Ratio of the amount of platinum bound per nucleotide to ri (0.05); method in brief: as §1
[5] = Ratio of the amount of platinum bound per nucleotide to ri (0.10); method in brief: as §1

Row | Substance | Ratio [1] [%] | Ratio [2] [%] | Ratio [3] [%] | Ratio [4] [%] | Ratio [5] [%]
1 | Trans-[PtCl2(dimethylamine)isopropylamine)] (tdmaipa) | 85 | 68 | 70 | 82 | 76
2 | CISPLATIN | 97 | 75 | 80 | 95 | 90

Source: ChEMBL document CHEMBL1133750, “X-Ray structure of cytotoxic trans-[PtCl(2)(dimethylamine)(isopropylamine)]: interstrand cross-link efficiency, DNA sequence specificity, and inhibition of the B-Z transition” (J Med Chem, 2000)
